Screens deposited in PubChem BioAssay by Sanford-Burnham Center for Chemical Genomics.
In the library only some 4.4% were active in any assay of this set; here they are far more common.
MPTP block = inhibitors of mitochondrial permeability transition pore. isolated mouse mitochondria, Ca2+ swelling absorbance, 30 min. inhibition, % at 10 µM. 360,000 tested, 1.4% active. AID 602449;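 active means inhibition of 50% or more, scaled per plate between neutral and stimulator controls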
GRIN3A LBD mod = modulates the human NR3A ligand-binding domain. NR3A LBD differential scanning fluorimetry, Tm shift; 0% = protein alone, 100% = glycine-bound protein. Tm shift relative to glycine control, % at 25 µM. 340,000 tested, 2.5% active. AID 1259313;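 active means melting temperature shift of at least 10% of the positive control shift, at one fixed dose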
EBI2 block = antagonists of human EBI2 receptor; P32249; EBI2 beta-arrestin recruitment, luminescence, 7a,25-OHC stimulated; inhibition, % at 5 µM; 360,000 tested, 0.81% active; in the data active means inhibition above about 38%;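 further: enzyme fragment complementation signal reports receptor beta-arrestin coupling in cells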
Target sequence (P32249 whole entry, looked up, the tested form may be a part): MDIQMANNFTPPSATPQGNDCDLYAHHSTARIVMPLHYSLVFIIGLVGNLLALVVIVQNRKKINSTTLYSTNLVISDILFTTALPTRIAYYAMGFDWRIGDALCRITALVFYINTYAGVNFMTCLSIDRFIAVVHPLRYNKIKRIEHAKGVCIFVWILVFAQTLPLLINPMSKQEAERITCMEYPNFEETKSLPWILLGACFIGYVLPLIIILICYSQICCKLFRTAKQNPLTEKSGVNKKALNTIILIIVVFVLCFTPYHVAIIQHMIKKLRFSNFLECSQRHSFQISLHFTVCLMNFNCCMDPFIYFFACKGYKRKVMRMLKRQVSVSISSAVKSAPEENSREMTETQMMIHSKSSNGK
SENP1 FRET inh = inhibitors of human SENP1 SUMO protease catalytic domain. Q9P0U3. inhibition, % at 10 µM. recombinant SENP1 catalytic domain, CyPet-SUMO1-YPet FRET cleavage. 360,000 tested, 0.21% active;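 active means inhibition at least 30% at 10 µM, raw YFP signal under a set limit, fluorescence ratio 0.5 to 1.5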
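Controls: no-enzyme wells low, DMSO-plus-enzyme wells high control. Test system: human recombinant His6-tagged SENP1 catalytic domain enzyme. Reagent: SFCypet-SUMO1-SFYpet FRET protein substrate, 25 nM final. Doses: one dose per compound, 10 µM, 0.5% DMSO. Detection: FRET, CFP and YFP emission. Timing: 50 min reaction at room temperature.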
Rh123 counter = membrane potential counter-screen of mitochondrial pore inhibitors. AID 624504. 5,000 tested, 78% active. inhibition, % at 10 µM. shares compounds with MPTP block. isolated mitochondria, Rhodamine 123 fluorescence; in the data active means inhibition above about 22%
MPTP abs DR = dose response confirmation of mitochondrial permeability transition pore inhibitors; shares compounds with MPTP block; isolated mitochondria swelling, absorbance; IC50, µM; 780 tested, 58% active; AID 651561; in the data active means IC50 below about 20 µM
MPTP cs DR = counter-screen for mitochondrial permeability transition pore inhibitors, dose response; 780 tested, 49% active; IC50, µM; shares compounds with MPTP block; isolated mitochondria counterscreen, fluorescence read-out; in the data active means IC50 below about 80 µM
Of the large screens only hits and unclear results are named; the others gave an inactive call (follow-up assays come after a bar, where shown).

O=C(O)c1ccc(-c2cccc([N+](=O)[O-])c2)o1	none
COc1ccc(-c2ccc3oc(-c4ccsc4)cc(=O)c3c2)cc1F	none
COc1c2ccc(OCC/C(C)=C/C(=O)C=C(C)C)cc2nc2occc12	none
COc1ccc(/C=N/NC(=O)CCSc2nc3ccccc3s2)cc1OC	none
Clc1ccc(OCCCN2CCc3ccccc3C2)c(Br)c1	none
N#C/C(=C(/O)c1ccc(F)cc1)c1nc2ccccc2s1	MPTP block 78 | Rh123 counter 96
Cc1ccc(NS(=O)(=O)c2cc([N+](=O)[O-])ccc2NNC(=S)Nc2cccc(Cl)c2)c(C)c1	MPTP block 86, SENP1 FRET inh 54 | Rh123 counter inactive
CN1CCN(C2Cc3ccccc3Sc3ccc(Cl)cc32)CC1 (centres undefined)	MPTP block 87 | Rh123 counter inactive | MPTP abs DR 6.8 | MPTP cs DR 45
Clc1ccc(-c2nc3ccccc3nc2-c2ccccc2)cc1	MPTP block 55 | Rh123 counter inactive | MPTP abs DR 19 | MPTP cs DR inactive
Cc1ccc(Cn2c(=N)n(CC(O)c3ccco3)c3ccccc32)cc1 (centres undefined)	MPTP block 70.3 | Rh123 counter 43.2
OC(CNCc1ccco1)Cn1c2ccccc2c2ccccc21 (centres undefined)	none
Cc1ccc(S(=O)(=O)NC(=O)C2(C)CCN2C(=O)c2ccccc2CCc2ccccc2)cc1 (centres undefined)	none (no result: GRIN3A LBD mod)
O=C(c1c(F)cccc1Cl)N(Cc1ccco1)C1CCS(=O)(=O)C1 (centres undefined)	none (no result: GRIN3A LBD mod)
S=C(Nc1ccc(Nc2ccccc2)cc1)NC1CCCCCC1	MPTP block 63 | Rh123 counter 66
CN(C)CCCN1c2ccccc2Sc2ccc(C(F)(F)F)cc21	MPTP block 101.6 | Rh123 counter inactive
C#CCOCCOCCOCCNc1nc(N2CCN(C(=O)[C@H](CCCN=C(N)N)n3cc(C(N)[C@@H](C)CC)nn3)CC2)nc(N2CCN(C(=O)[C@H](CCCCN)n3cc([C@@H](N)[C@H](C)CC)nn3)CC2)n1 (some centres undefined)	MPTP block 101 | Rh123 counter inactive | MPTP abs DR 1.5 | MPTP cs DR inactive
CC(=O)c1ccc(N2CCN(C(=S)Nc3ccc(Cl)c(Cl)c3)CC2)cc1	MPTP block 94 | Rh123 counter 77
COc1ccc(S(=O)(=O)N2CCN(C(=O)C3CC3)CC2)cc1	none
Cc1cccc(N2C(=NC(=O)c3ccccc3)SC3CS(=O)(=O)CC32)c1 (centres undefined)	none
CN(C)CCCN(C(=O)c1cc2cc([N+](=O)[O-])ccc2s1)c1nc2cc3c(cc2s1)OCCO3	MPTP block 83 | Rh123 counter inactive
O=C(NNC(=S)NC(=O)c1ccccc1Cl)c1cccc([N+](=O)[O-])c1	none
COc1ccc(-c2c[n+]3c4n2CCCCC4=C(c2ccc(Br)cc2)C3)cc1	MPTP block 56.0 | Rh123 counter 68.4
Cc1cc2n(n1)C(c1cccs1)Nc1ccccc1-2 (centres undefined)	none
NC(N)=Nc1ccc(C=C2C=Cc3ccccc32)cc1	MPTP block 58.2 | Rh123 counter inactive | MPTP abs DR 3.68 | MPTP cs DR 31.3
COc1ccc(Cn2c(SCc3ccc(C)cc3)nc3cc(OC)c(OC)cc3c2=N)cc1Cl	none
CN(C)CCOc1ccc(-c2c(-c3ccccc3)sc3ccccc23)cc1	MPTP block 104 | Rh123 counter inactive
Cc1ccc(COn2c(-c3ccc(Cl)cc3)nc3ccc([N+](=O)[O-])cc32)cc1	MPTP block 88 | Rh123 counter 84
CCCOc1ccc(C(=O)C(CN2CCCC2)c2ccccc2)cc1 (centres undefined)	MPTP block 79 | Rh123 counter inactive
Cc1nc(Nc2ccccc2)[nH]c(=O)c1CCC(C)C	MPTP block 57 | Rh123 counter 58
COc1ccc(CNc2ncnc3c2[nH]c2ccccc23)cc1	MPTP block 90.8 | Rh123 counter 90.9
COC(=O)c1ccc(NC(=S)NC2CC3CCC2C3)cc1 (centres undefined)	MPTP block 101 | Rh123 counter 91
